# Columns and labels:
# [1] = molecular target: T1, Polyunsaturated fatty acid 5-lipoxygenase (Rattus norvegicus, UniProt P12527); test: Inhibitory activity against the production of leukotriene B4 (LTB4) in glycogen-induced peritoneal cells of rat; type: functional
# T1 sequence (P12527 whole entry): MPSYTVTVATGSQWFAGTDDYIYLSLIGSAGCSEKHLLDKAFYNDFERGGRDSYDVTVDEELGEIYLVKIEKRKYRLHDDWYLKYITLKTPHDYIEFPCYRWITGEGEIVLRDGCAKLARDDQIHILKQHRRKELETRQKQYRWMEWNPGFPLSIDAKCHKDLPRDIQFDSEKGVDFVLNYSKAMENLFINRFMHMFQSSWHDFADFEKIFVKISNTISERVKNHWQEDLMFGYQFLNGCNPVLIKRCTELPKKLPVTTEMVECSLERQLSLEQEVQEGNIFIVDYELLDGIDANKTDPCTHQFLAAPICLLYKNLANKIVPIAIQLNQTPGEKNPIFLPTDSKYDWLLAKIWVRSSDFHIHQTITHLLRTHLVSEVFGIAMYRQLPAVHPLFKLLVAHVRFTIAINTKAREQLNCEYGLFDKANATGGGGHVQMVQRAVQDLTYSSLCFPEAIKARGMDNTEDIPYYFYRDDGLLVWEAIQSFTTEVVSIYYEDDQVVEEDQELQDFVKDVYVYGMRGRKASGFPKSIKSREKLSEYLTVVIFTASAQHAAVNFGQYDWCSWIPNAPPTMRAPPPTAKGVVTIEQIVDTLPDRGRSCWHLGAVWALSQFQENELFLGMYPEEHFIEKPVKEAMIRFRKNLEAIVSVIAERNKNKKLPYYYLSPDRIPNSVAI
# Summary of the method: (§1)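 Peritoneal leukocytes elicited in male F344 rats by ip 6% glycogen, suspended in Ca/Mg-free HBSS (5 × 10⁶ cells/mL). Cells preincubated 5 min at 37 °C with compound or vehicle (0.1% DMSO/0.1% BSA), stimulated with A23187 (4 μM, 10 min, 37 °C), stopped with BW755C. LTB₄, TXB₂ and PGE₂ in supernatant by radioimmunoassay. Duplicate points; IC50 by probit analysis.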
# [2] = molecular target: T2, Thromboxane-A synthase (Rattus norvegicus, UniProt P49430); test: Inhibitory activity against the production of thromboxane B2 (TXB2) in glycogen-induced peritoneal cells of rat; type: functional; summary of the method: as §1
# T2 sequence (P49430 whole entry): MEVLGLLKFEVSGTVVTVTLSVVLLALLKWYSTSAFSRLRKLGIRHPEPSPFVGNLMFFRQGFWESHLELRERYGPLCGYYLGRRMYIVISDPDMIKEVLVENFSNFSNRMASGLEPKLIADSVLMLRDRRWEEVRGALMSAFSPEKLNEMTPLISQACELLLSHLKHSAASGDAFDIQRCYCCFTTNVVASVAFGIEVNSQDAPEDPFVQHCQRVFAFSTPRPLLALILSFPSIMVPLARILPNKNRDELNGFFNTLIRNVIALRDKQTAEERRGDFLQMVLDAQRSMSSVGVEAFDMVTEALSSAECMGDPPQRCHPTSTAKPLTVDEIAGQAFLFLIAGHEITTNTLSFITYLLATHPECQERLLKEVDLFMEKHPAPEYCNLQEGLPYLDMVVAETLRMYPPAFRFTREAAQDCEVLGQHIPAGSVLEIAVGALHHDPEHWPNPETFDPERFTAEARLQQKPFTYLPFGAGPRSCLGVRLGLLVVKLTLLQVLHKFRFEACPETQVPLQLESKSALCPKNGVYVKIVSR
# [3] = tested on: Rattus norvegicus; test: Tested for the ability to decrease lesion area in the colon of the TNB/ethanol-induced chronic colitis rats at the dosage of 100 mg/kg/day; type: functional
# Summary of the method: (§2)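 TNB/ethanol colitis rats dosed orally (0.5% MC suspension) once daily for 11 days from day 3, killed day 14. Ethanol-only group as baseline. Colonic MPO activity measured; lesion area (mm²/colon) by stereomicroscope. % inhibition = [1 − (test − ethanol)/(control − ethanol)] × 100. Mean ± SEM.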
# [4] = molecular target: Cyclooxygenase (Rattus norvegicus); test: Inhibitory activity against the production of prostaglandin E2 (PGE2) in glycogen-induced peritoneal cells of rat
# [5] = Tested for inhibitory activity against thromboxane B2 (TXB2) in human platelets
# Summary of the method: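 Washed human platelets (3 × 10⁸ cells/mL) in Tris-HCl-saline, pH 7.4, with 10 μM indomethacin. Preincubated 5 min at 25 °C with compound, PGH₂ (1 μg/mL) for 3 min at 25 °C, citrate/ethanol stop. TXB₂ in supernatant by radioimmunoassay. Duplicate points; IC50 by probit analysis.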
# [6] = species on record: Homo sapiens; test: Tested for inhibitory activity against the production of leukotriene B4 (LTB4) in human whole blood; type: functional, organism-based
# Summary of the method: (§3)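 Heparinized (10 U/mL) fresh blood from healthy volunteers, 0.4 mL aliquots, preincubated 5 min at 37 °C with compound or vehicle (0.1% DMSO/0.1% BSA). A23187 (40 μM) added for 20 min. LTB₄, TXB₂, PGE₂ in plasma by radioimmunoassay. Duplicate points; IC50 by probit analysis.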
# [7] = species on record: Homo sapiens; test: Tested for inhibitory activity against the production of prostaglandin E2 (PGE2) in human whole blood; type: functional, organism-based; summary of the method: as §3
# [8] = species on record: Homo sapiens; test: Tested for inhibitory activity against the production of thromboxane B2 (TXB2) in human whole blood; type: functional, organism-based; summary of the method: as §3
# [9] = molecular target: T3, Thromboxane-A synthase (Homo sapiens, UniProt P24557); test: Tested for inhibitory activity against thromboxane A2 (TXA2) synthetase in microsome of human platelets
# T3 sequence (P24557 whole entry): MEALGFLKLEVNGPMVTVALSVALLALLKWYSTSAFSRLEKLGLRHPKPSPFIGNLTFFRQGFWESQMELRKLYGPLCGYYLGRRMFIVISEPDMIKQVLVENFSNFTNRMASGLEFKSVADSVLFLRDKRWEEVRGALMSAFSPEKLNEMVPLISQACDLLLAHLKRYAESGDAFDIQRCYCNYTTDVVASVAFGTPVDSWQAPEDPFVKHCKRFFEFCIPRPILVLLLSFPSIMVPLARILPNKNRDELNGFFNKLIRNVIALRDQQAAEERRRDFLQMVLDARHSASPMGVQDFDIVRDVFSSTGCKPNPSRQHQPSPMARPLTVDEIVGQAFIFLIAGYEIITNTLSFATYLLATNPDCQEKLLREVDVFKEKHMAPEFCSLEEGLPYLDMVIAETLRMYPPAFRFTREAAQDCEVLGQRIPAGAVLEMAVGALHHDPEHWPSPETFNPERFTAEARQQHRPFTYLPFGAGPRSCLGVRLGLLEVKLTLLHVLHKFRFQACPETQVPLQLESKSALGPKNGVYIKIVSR
# Summary of the method: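 Platelet microsome fraction (105000g) resuspended in 50 mM Tris-HCl-saline, pH 7.4, with 10 μM indomethacin. 20 μg protein preincubated 5 min at 25 °C with compound, PGH₂ (1 μg/mL) for 1 min at 25 °C, citric acid/ethanol stop. TXB₂ by radioimmunoassay. Duplicate points; IC50 by probit analysis.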
# [10] = molecular target: T1, Polyunsaturated fatty acid 5-lipoxygenase; test: Tested for inhibitory activity against 5-lipoxygenase in microsome of RBL-1 cells; type: cell-based
# Summary of the method: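 RBL-1 cells sonicated at 0 °C in 50 mM phosphate, pH 7.4, with 0.25 M sucrose and 1 mM EDTA. Homogenate preincubated 5 min at 37 °C with compound plus 2 mM glutathione, then arachidonic acid (0.2 mM) for 10 min at 37 °C. Formic acid stop, CHCl₃/MeOH extraction, 5-HETE by HPLC. Duplicate points; IC50 by probit analysis.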
# [11] = Tested for the suppression ratio, the difference between the amount of LTB4 produced in the test groups and the control group at the dosage of 100 mg/kg; type: functional
# Summary of the method: (§4)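 Male F344 rats (9 weeks, fasted 2 days) given a single intracolonic dose of 30 mg TNB in 0.25 mL 50% ethanol. Day 7: one oral dose in 0.5% MC, or vehicle. Killed 6 h later; colon incubated with A23187 (2 μg/mL) in Tyrode, 15 min, 37 °C. Eicosanoids by radioimmunoassay. Suppression versus vehicle controls; mean ± SEM.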
# [12] = Tested for the suppression ratio, the difference between the amount of PGE-2 produced in the test groups and the control group at the dosage of 100 mg/kg; type: functional; summary of the method: as §4
# [13] = Tested for the suppression ratio, the difference between the amount of TXB2 produced in the test groups and the control group at the dosage of 100 mg/kg; type: functional; summary of the method: as §4
# [14] = species on record: Homo sapiens; test: Tested for inhibitory activity against leukotriene B4 (LTB4) in human neutrophils; type: functional, organism-based
# Summary of the method: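 Human blood neutrophils from heparinized blood (dextran sedimentation, Percoll gradient), 1 × 10⁶ cells/mL in Ca/Mg-free HBSS. Preincubated 5 min at 37 °C with compound or vehicle, A23187 (4 μM) for 10 min. LTB₄ in cell-free supernatant by radioimmunoassay. Duplicate points; IC50 by probit analysis.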
# [15] = tested on: Rattus norvegicus; test: Tested for the ability to decrease lesion area in the colon of the TNB/ethanol-induced chronic colitis rats at the dosage of 500 mg/kg/day; type: functional; summary of the method: as §2
IC50 [1] [nM],IC50 [2] [nM],IC50 [4] [nM],Structure (SMILES),inhibition in vivo at 100 mg/kg/day [3] [%],further results
< 100,2000,–,Cc1c(O)c(C)c2sc(NCc3cccnc3)nc2c1C,81,–
< 100,330,> 100000,CCc1c(O)c(OC)c(Cc2cccnc2)c2nc(NC)sc12,–,–
–,–,–,CNc1nc2c(Cc3cccnc3)c(C)c(O)c(C)c2s1,39,IC50 [5]: 80 nM; IC50 [6]: 830 nM; IC50 [7]: > 90000 nM; IC50 [8]: 1100 nM; IC50 [9]: 9 nM; IC50 [10]: 230 nM
< 100,2000,> 100000,CCNc1nc2c(C)c(C)c(O)c(Cc3cccnc3)c2s1,64,IC50 [5]: 4300 nM; IC50 [6]: 500 nM; IC50 [7]: > 100000 nM; IC50 [8]: 34800 nM; IC50 [9]: 810 nM; Suppression ratio [11]: 89%; Suppression ratio [12]: 41%; Suppression ratio [13]: 53%; IC50 [10]: 270 nM
230,650,> 100000,CCNc1nc2c(C)c(Cc3cccnc3)c(O)c(C)c2s1,48,IC50 [5]: 2300 nM; IC50 [9]: 390 nM; Suppression ratio [11]: 83%; Suppression ratio [12]: 8%; Suppression ratio [13]: 67%
–,–,–,Cc1c(O)c(C)c2sc(NCc3ccc(S(N)(=O)=O)cc3)nc2c1C,–,IC50 [5]: > 100000 nM; IC50 [6]: 24000 nM; IC50 [7]: > 100000 nM; IC50 [8]: 42000 nM; Suppression ratio [11]: 86%; Suppression ratio [12]: 0%; Suppression ratio [13]: 0%; IC50 [10]: 210 nM
< 100,4400,–,Cc1cc(O)c(C)c2sc(NCc3cccnc3)nc12,71,–
1600,4000,5500,Cc1c(O)c2ccccc2c2nc(NCc3cccnc3)sc12,–,–
170,1300,–,CNc1nc2c(Cc3cccnc3)c(OC)c(O)c(C)c2s1,–,–
< 100,90,> 100000,CCCNc1nc2c(Cc3cccnc3)c(C)c(O)c(C)c2s1.Cl.Cl,–,–
300,< 100,> 100000,CNc1nc2c(C)c(Cc3cccnc3)c(O)c(C)c2s1.Cl.Cl,–,–
250,5300,> 100000,Cc1c(O)c(Cc2cccnc2)c2sc(N)nc2c1C.Cl.Cl,–,–
170,110,> 100000,COc1c(O)c(C)c2sc(N)nc2c1Cc1cccnc1.Cl.Cl,–,–
190,2,–,Cc1c(O)c(C)c2sc(N)nc2c1Cc1cccnc1,–,–
150,180,–,CCc1c(O)c(OC)c(Cc2cccnc2)c2nc(N)sc12,–,–
< 100,100,–,CCNc1nc2c(Cc3cccnc3)c(C)c(O)c(C)c2s1,57,IC50 [5]: 60 nM; IC50 [6]: 1100 nM; IC50 [7]: > 91000 nM; IC50 [8]: 560 nM; IC50 [9]: 10 nM; IC50 [14]: < 100 nM; IC50 [10]: 910 nM
7000,1400,9600,Oc1cc(-c2ccccc2)c2nc(NCc3cccnc3)sc2c1,–,–
90,5500,–,COc1cc2nc(NCc3cccnc3)sc2c(OC)c1O,–,–
–,–,–,O=C(O)c1cc(/N=N/c2ccc(S(=O)(=O)Nc3ccccn3)cc2)ccc1O [SULFASALAZINE],–,inhibition in vivo at 500 mg/kg/day [15]: 16%

# Source: ChEMBL document CHEMBL1127462, “Novel dual inhibitors of 5-lipoxygenase and thromboxane A2 synthetase: synthesis and structure-activity relationships of 3-pyridylmethyl-substituted 2-amino-6-hydroxybenzothiazole derivatives” (J Med Chem, 1994)
